Calls of active or inactive are those of the source. No cut-off for these calls is given here.
Tests used:
[1] = tested on: Photobacterium leiognathi; experiment: Antibacterial activity against Photobacterium leiognathi Sh1 assessed as inhibition of bacterial luminescence at 0.1 mg/mL after 10 mins by bioluminometry-based acute action test; type: functional; design: scale not given: the % may be the effect or the level left
In short: (§1)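 Marine P. leiognathi Sh1 (Azov Sea shrimp isolate) diluted in chloride solution to 10^5 cells/mL; compounds suspended in DMSO mixed with 1 mL bacterial suspension. Acute test: 10 min at 25 °C, then bioluminescence measured by bioluminometer as % of compound-free control. Tetracycline reference.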

[2] = tested on: Aspergillus niger; experiment: Antifungal activity against Aspergillus niger at 1 to 5 mg/mL after 48 to 72 hrs by stiff-plate agar-diffusion method; type: functional, organism-based
In short: (§2)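 Fungal plates run by stiff-plate agar diffusion, substances applied to grooves at 5 mg/mL; 10^9 c.f.u./mL cells; incubation 48–72 h at 28–30 °C. Inhibition zone diameter scored (11–15 mm not sensitive, 16–25 mm sensitive, >25 mm highly sensitive). Nystatin standard; experiments done three times.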

[3] = tested on: Escherichia coli; experiment: Antibacterial activity against Escherichia coli at 1 to 5 mg/mL after 24 hrs by stiff-plate agar-diffusion method; type: functional, organism-based
In short: (§3)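 Agar diffusion (stiff plate) with test substances at 5 mg/mL in grooves, allowed to diffuse into nutrient agar; inoculum 10^9 c.f.u./mL; bacteria incubated 24 h at 35 °C. Read-out: inhibition zone diameter (not sensitive 11–15 mm, sensitive 16–25 mm, highly sensitive >25 mm). Vancomycin and oxacillin as standards; three repeats.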

[4] = tested on: Photobacterium leiognathi; experiment: Antibacterial activity against Photobacterium leiognathi Sh1 assessed as inhibition of bacterial luminescence at 0.025 mg/mL after 16 to 18 hrs by bioluminometry-based chronic action test; design: scale not given: the % may be the effect or the level left
[5] = tested on: Staphylococcus aureus; experiment: Antibacterial activity against Staphylococcus aureus at 1 to 5 mg/mL after 24 hrs by stiff-plate agar-diffusion method; type: functional, organism-based; in short: as §3
[6] = tested on: Yamadazyma tenuis; experiment: Antifungal activity against Candida tenuis at 1 to 5 mg/mL after 48 to 72 hrs by stiff-plate agar-diffusion method; type: functional, organism-based; in short: as §2
[7] = tested on: Photobacterium leiognathi; experiment: Antibacterial activity against Photobacterium leiognathi Sh1 assessed as inhibition of bacterial luminescence at 0.1 mg/mL after 10 mins by bioluminometry-based chronic action test; type: functional; design: scale not given: the % may be the effect or the level left
In short: (§4)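 Chronic (growth plus luminescence) test with P. leiognathi Sh1 at 10^5 cells/mL in chloride solution, compounds added in DMSO. After 10 min at 25 °C, growth medium added at 1:50 and the mix incubated 16–18 h at 30 °C. Luminescence then measured by bioluminometer as % of untreated control. Tetracycline reference.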

[8] = tested on: Photobacterium leiognathi; experiment: Antibacterial activity against Photobacterium leiognathi Sh1 assessed as inhibition of bacterial luminescence at 0.25 mg/mL after 10 mins by bioluminometry-based acute action test; type: functional; design: scale not given: the % may be the effect or the level left; in short: as §1
[9] = tested on: Mycobacterium; experiment: Antibacterial activity against Mycobacterium luteum at 1 to 5 mg/mL after 24 hrs by stiff-plate agar-diffusion method; type: functional, organism-based; in short: as §3
[10] = tested on: Photobacterium leiognathi; experiment: Antibacterial activity against Photobacterium leiognathi Sh1 assessed as inhibition of bacterial luminescence at 0.025 mg/mL after 10 mins by bioluminometry-based acute action test; type: functional; design: scale not given: the % may be the effect or the level left; in short: as §1
[11] = tested on: Photobacterium leiognathi; experiment: Antibacterial activity against Photobacterium leiognathi Sh1 assessed as inhibition of bacterial luminescence at 0.25 mg/mL after 10 mins by bioluminometry-based chronic action test; type: functional; design: scale not given: the % may be the effect or the level left; in short: as §4
[12] = tested on: Photobacterium leiognathi; experiment: Antibacterial activity against Photobacterium leiognathi Sh1 assessed as inhibition of bacterial luminescence at 0.025 mg/mL after 10 mins by bioluminometry-based chronic action test; type: functional; design: scale not given: the % may be the effect or the level left; in short: as §4
[13] = tested on: Aspergillus niger; experiment: Antifungal activity against Aspergillus niger assessed as zone of inhibition at 0.5 mg/mL after 48 to 72 hrs by stiff-plate agar-diffusion method; type: functional; details: read-out: DIZ
[14] = tested on: Mycobacterium; experiment: Antibacterial activity against Mycobacterium luteum assessed as zone of inhibition at 0.1 mg/mL after 24 hrs by stiff-plate agar-diffusion method; type: functional; details: read-out: DIZ
[15] = tested on: Escherichia coli; experiment: Antibacterial activity against Escherichia coli assessed as zone of inhibition at 0.1 mg/mL after 24 hrs by stiff-plate agar-diffusion method; type: functional; details: read-out: DIZ
[16] = tested on: Yamadazyma tenuis; experiment: Antifungal activity against Candida tenuis assessed as zone of inhibition at 0.5 mg/mL after 48 to 72 hrs by stiff-plate agar-diffusion method; type: functional; details: read-out: DIZ
[17] = tested on: Escherichia coli; experiment: Antibacterial activity against Escherichia coli assessed as zone of inhibition at 0.5 mg/mL after 24 hrs by stiff-plate agar-diffusion method; type: functional; details: read-out: DIZ
[18] = tested on: Staphylococcus aureus; experiment: Antibacterial activity against Staphylococcus aureus assessed as zone of inhibition at 0.1 mg/mL after 24 hrs by stiff-plate agar-diffusion method; type: functional; details: read-out: DIZ
[19] = tested on: Staphylococcus aureus; experiment: Antibacterial activity against Staphylococcus aureus assessed as zone of inhibition at 0.5 mg/mL after 24 hrs by stiff-plate agar-diffusion method; type: functional; details: read-out: DIZ
[20] = tested on: Yamadazyma tenuis; experiment: Antifungal activity against Candida tenuis assessed as zone of inhibition at 0.1 mg/mL after 48 to 72 hrs by stiff-plate agar-diffusion method; type: functional; details: read-out: DIZ
[21] = tested on: Mycobacterium; experiment: Antibacterial activity against Mycobacterium luteum assessed as zone of inhibition at 0.5 mg/mL after 24 hrs by stiff-plate agar-diffusion method; type: functional; details: read-out: DIZ
[22] = tested on: Aspergillus niger; experiment: Antifungal activity against Aspergillus niger assessed as zone of inhibition at 0.1 mg/mL after 48 to 72 hrs by stiff-plate agar-diffusion method; type: functional; details: read-out: DIZ
[23] = tested on: PC-3; experiment: Cytotoxicity against human PC3 cells assessed as cell growth at 10^-5 M after 48 hrs by SRB assay; type: functional; details: PC-3, 48 h, read-out: Activity
In short: (§5)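 NCI human tumor cell line panel from nine cancer types. Each line was inoculated and preincubated 24–48 h, then exposed to a single concentration (10^-5 M) for 48 h. Growth was read by sulforhodamine B protein staining, measured spectrophotometrically. Value reported as percent growth of treated cells relative to untreated controls.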

[24] = tested on: SNB-75; experiment: Cytotoxicity against human SNB75 cells assessed as cell growth at 10^-5 M after 48 hrs by SRB assay; type: functional; details: SNB-75, 48 h, read-out: Activity; in short: as §5
[25] = tested on: A549; experiment: Cytotoxicity against human A549 cells assessed as cell growth at 10^-5 M after 48 hrs by SRB assay; type: functional; details: A549, 48 h, read-out: Activity
In short: (§6)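 NCI 60-cell-line one-dose primary screen: cells inoculated and preincubated 24–48 h, then test agent added at a single 10^-5 M concentration for a further 48 h. Endpoint is sulforhodamine B protein staining read spectrophotometrically. Reported as percent growth relative to untreated control cells.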

[26] = tested on: U-251; experiment: Cytotoxicity against human U251 cells assessed as cell growth at 10^-5 M after 48 hrs by SRB assay; type: functional; details: U-251, 48 h, read-out: Activity; in short: as §5
[27] = tested on: CCRF-CEM; experiment: Cytotoxicity against human CCRF-CEM cells assessed as cell growth at 10^-5 M after 48 hrs by SRB assay; type: functional; details: read-out: Activity; in short: as §6
[28] = tested on: SK-OV-3; experiment: Cytotoxicity against human SKOV3 cells assessed as cell growth at 10^-5 M after 48 hrs by SRB assay; type: functional; details: SK-OV-3, 48 h, read-out: Activity; in short: as §5
[29] = tested on: M14; experiment: Cytotoxicity against human M14 cells assessed as cell growth at 10^-5 M after 48 hrs by SRB assay; type: functional; details: M14, 48 h, read-out: Activity; in short: as §6
[30] = tested on: K562; experiment: Cytotoxicity against human K562 cells assessed as cell growth at 10^-5 M after 48 hrs by SRB assay; type: functional; details: K562, 48 h, read-out: Activity; in short: as §6
[31] = tested on: UO-31; experiment: Cytotoxicity against human UO31 cells assessed as cell growth at 10^-5 M after 48 hrs by SRB assay; type: functional; details: UO-31, 48 h, read-out: Activity; in short: as §5
[32] = tested on: SR; experiment: Cytotoxicity against human SR cells assessed as cell growth at 10^-5 M after 48 hrs by SRB assay; type: functional; details: read-out: Activity; in short: as §5
[33] = tested on: Photobacterium leiognathi; experiment: Antibacterial activity against Photobacterium leiognathi Sh1 at 0.1 to 0.25 ug/mL; type: functional, organism-based
[34] = tested on: UACC-257; experiment: Cytotoxicity against human UACC257 cells assessed as cell growth at 10^-5 M after 48 hrs by SRB assay; type: functional; details: UACC-257, 48 h, read-out: Activity; in short: as §5
[35] = in the assay text read “after 16 to 18 hrs” for “after 10 mins”

CCC1C2CCC(C2)C1NC(=O)CSc1nc2ccccc2c2nc(=O)c(-c3ccc(C)cc3)nn12 (stereo not given)
Activity [1]: 96%
Activity [2]: inactive
Activity [3]: inactive
Activity [4]: 100%
Activity [5]: inactive
Activity [6]: inactive
Activity [7, 35]: 120%
Activity [8]: 120%
Activity [9]: inactive
Activity [10]: 110%
Activity [11, 35]: 44%

COc1ccc(-c2nn3c(SCC(=O)Nc4ccc(C56CC7CC(CC(C7)C5)C6)cc4)nc4ccccc4c3nc2=O)cc1
Activity [12]: 48.72%
zone of inhibition at 500 µg/mL [13]: 0 mm
Activity [1]: 59.57%
zone of inhibition at 100 µg/mL [14]: 0 mm
zone of inhibition at 100 µg/mL [15]: 0 mm
zone of inhibition at 500 µg/mL [16]: 0 mm
zone of inhibition at 500 µg/mL [17]: 0 mm
zone of inhibition at 100 µg/mL [18]: 7 mm
zone of inhibition at 500 µg/mL [19]: 0 mm
zone of inhibition at 100 µg/mL [20]: 0 mm
Activity [7]: 34.62%
Activity [8]: 59.57%
zone of inhibition at 500 µg/mL [21]: 0 mm
zone of inhibition at 100 µg/mL [22]: 0 mm
Activity [10]: 76.6%
Activity [11]: 76.92%

O=C(O)CSc1nc2ccccc2c2nc(=O)c(-c3ccccc3)nn12
Activity [12, 35]: 34%
growth at 10 µM [23]: 90.8%
growth at 10 µM [24]: 86.6%
growth at 10 µM [25]: 82.5%
Activity [1]: 75%
growth at 10 µM [26]: 91.4%
Activity [2]: inactive
Activity [3]: inactive
growth at 10 µM [27]: 92.5%
growth at 10 µM [28]: 97%
Activity [5]: inactive
growth at 10 µM [29]: 96.8%
Activity [6]: inactive
growth at 10 µM [30]: 92%
growth at 10 µM [31]: 89%
growth at 10 µM [32]: 91.9%
Activity [7, 35]: 40.9%
Activity [8]: 50%
Activity [33]: inactive
Activity [9]: inactive
growth at 10 µM [34]: 93.2%
Activity [10]: 100%
Activity [11, 35]: 3.6%

Reference: ChEMBL document CHEMBL1914438, “Synthesis and biological activity of novel N-cycloalkyl-(cycloalkylaryl)-2-[(3-R-2-oxo-2H-[1,2,4]triazino[2,3-c]quinazoline-6-yl)thio]acetamides” (2011)
